The species entered for data set [1] is Mus musculus. In words: Biodistribution in mice bladder plus excreted urine was determined. Type of data set: ADME, organism-based. Conditions: in vivo. In outline: (§1)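 Male Swiss Albino mice (19–34g, at least five per group) were injected in the tail vein with HPLC-purified 99mTc complex in 50% methanol (0.1 mL, 2–3 μCi). Killed by cardiectomy under slight ether anesthesia at 5, 10, 30 or 60 min. Organs were excised, weighed and γ-counted against standards of 1% injected dose, as % ID/organ. Bladder plus excreted urine was not weighed. Stomach and intestines were not emptied.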

Data set [2] is filed under the species Mus musculus. In words: Percentage biodistribution in mouse blood, 10 minutes post injection. Type of data set: ADME, organism-based. Conditions: in vivo. In outline:
(§2)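 Mice (Swiss Albino males, 19–34g, ≥5/group) received tail-vein HPLC-purified 99mTc complex (0.1 mL, 2–3 μCi, 50% methanol) and were killed by cardiectomy under ether at set times. Blood % ID was computed from measured activity and sample weight, with blood taken as 7% of body weight, against 1%-dose standards.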

For data set [3], the species on record is Mus musculus. In words: Percentage biodistribution in mouse blood, 30 minutes post injection. In kind it is ADME, organism-based. Conditions: in vivo, 0.5 h. In outline: as §2
The species entered for data set [4] is Mus musculus. In words: Percentage biodistribution in mouse blood, 5 minutes post injection. In kind it is ADME, organism-based. Conditions: in vivo. In outline:
as §2

For data set [5], the species on record is Mus musculus. Briefly: Percentage biodistribution in mouse blood, 60 minutes post injection. In kind it is ADME, organism-based. Particulars: in vivo, 1 h. Put shortly:
as §2

The species named for data set [6] is Mus musculus. In words: Percentage biodistribution in mouse brain, 10 minutes post injection. Conditions: in vivo. Type of data set: ADME, organism-based. Put shortly: as §1
For data set [7], the species on record is Mus musculus. In words: Percentage biodistribution in mouse brain, 30 minutes post injection. Type of data set: ADME, organism-based. Conditions: in vivo, 0.5 h. Put shortly: as §1
The species named for data set [8] is Mus musculus. Briefly: Percentage biodistribution in mouse brain, 5 minutes post injection. In kind it is ADME, organism-based. Particulars: in vivo. Put shortly:
as §1

The species entered for data set [9] is Mus musculus. Briefly: Percentage biodistribution in mouse brain, 60 minutes post injection. Type of data set: ADME, organism-based. Conditions: in vivo, 1 h. Put shortly: as §1
Data set [10] is filed under the species Mus musculus. In words: Percentage biodistribution in mouse heart, 10 minutes post injection. In kind it is ADME, organism-based. Particulars: in vivo. In outline:
as §1

The species named for data set [11] is Mus musculus. In words: Percentage biodistribution in mouse heart, 30 minutes post injection. In kind it is ADME, organism-based. Conditions: in vivo, 0.5 h. Put shortly: as §1
The species entered for data set [12] is Mus musculus. In words: Percentage biodistribution in mouse heart, 5 minutes post injection. Particulars: in vivo. In kind it is ADME, organism-based. In outline:
as §1

Data set [13] is filed under the species Mus musculus. Briefly: Percentage biodistribution in mouse intestine, 10 minutes post injection. Type of data set: ADME, organism-based. Particulars: in vivo. In outline:
as §1

The species named for data set [14] is Mus musculus. Briefly: Percentage biodistribution in mouse intestine, 30 minutes post injection. Particulars: in vivo, 0.5 h. Type of data set: ADME, organism-based. Put shortly:
as §1

For data set [15], the species on record is Mus musculus. Briefly: Percentage biodistribution in mouse intestine, 5 minutes post injection. In kind it is ADME, organism-based. Conditions: in vivo. Put shortly: as §1
Data set [16] is filed under the species Mus musculus. In words: Percentage biodistribution in mouse intestine, 60 minutes post injection. Type of data set: ADME, organism-based. Particulars: in vivo, 1 h. Put shortly: as §1
For data set [17], the species on record is Mus musculus. In words: Percentage biodistribution in mouse liver, 10 minutes post injection. In kind it is ADME, organism-based. Particulars: in vivo. In outline:
as §1

The species named for data set [18] is Mus musculus. Briefly: Percentage biodistribution in mouse liver, 30 minutes of post injection. In kind it is ADME, organism-based. Particulars: in vivo, 0.5 h. Put shortly: as §1
For data set [19], the species on record is Mus musculus. Briefly: Percentage biodistribution in mouse liver, 5 minutes post injection. Type of data set: ADME, organism-based. Particulars: in vivo. In outline: as §1
The species entered for data set [20] is Mus musculus. Briefly: Biodistribution in mice liver at 60 minutes of post injection. Type of data set: ADME, organism-based. Particulars: in vivo, 1 h. In outline: as §1
Data set [21] is filed under the species Mus musculus. Briefly: Biodistribution in mice lungs at 10 min of post injection. In kind it is ADME, organism-based, Lung. Conditions: in vivo. Put shortly:
as §1

The species entered for data set [22] is Mus musculus. In words: Percentage biodistribution in mouse lung, 30 minutes post injection. In kind it is ADME, organism-based. Particulars: in vivo, 0.5 h. In outline: as §1
The species named for data set [23] is Mus musculus. Briefly: Percentage biodistribution in mousee lung, 5 minutes post injection. In kind it is ADME, organism-based. Particulars: in vivo. Put shortly: as §1
Data set [24] is filed under the species Mus musculus. In words: Biodistribution in mice lungs at 60 min of post injection. Conditions: in vivo, 1 h. Type of data set: ADME, organism-based, Lung. In outline: as §1
Data set [25] is filed under the species Mus musculus. In words: Percentage biodistribution in mouse spleen. In kind it is ADME, organism-based. Conditions: in vivo. In outline: as §1
The species named for data set [26] is Mus musculus. In words: Percentage biodistribution in mouse stomach. Particulars: in vivo. In kind it is ADME, organism-based. Put shortly: as §1
Data set [27] in a line: Partition coefficient (logD7.4). Type of data set: physicochemical. Particulars: octanol/water, pH 7.4. Put shortly: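 HPLC-purified 99mTc complex (0.1 mL) was added to 2 mL each of 1-octanol and 0.125 M phosphate buffer, pH 7.4. The mix was vortexed and centrifuged at 5000 rpm for 5 min. Three 0.2 mL samples per layer were γ-counted. Mean cpm/mL of octanol was divided by that of buffer.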

The species entered for data set [28] is Mus musculus. In words: Percentage biodistribution in mouse heart, 60 minutes post injection. In kind it is ADME, organism-based. Particulars: in vivo, 1 h. In outline: as §1
Data set [29] in a line: Retention ratio is measured as the brain uptake (%ID/organ) at 30 min pi divided by the brain uptake at 5 min pi. In kind it is functional. Put shortly:
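Brain % ID/organ in tail-vein-injected male Swiss Albino mice (0.1 mL, 2–3 μCi purified 99mTc complex in 50% methanol; γ-counted after cardiectomy under ether). Mean brain % ID/organ at 30 min pi was divided by the mean at 5 min pi.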

A short description of data set [30]: % ID/gram in brain divided by %ID/gram in blood at 10 minutes. Type of data set: functional, tissue-based. Put shortly: (§3)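 Male Swiss Albino mice (19–34g, at least five per group) got HPLC-purified 99mTc complex in 50% methanol, 0.1 mL, 2–3 μCi, by tail vein. They were killed by cardiectomy under light ether at 5, 10, 30 or 60 min. % ID/g (% ID/organ ÷ organ weight) of brain was divided by that of blood; blood assumed 7% of body weight.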

The nature of data set [31]: % ID/gram in brain divided by %ID/gram in blood at 5 minutes. Type of data set: functional, tissue-based. In outline:
as §3

Data set [32] in a line: % ID/gram in brain divided by %ID/gram in blood at 60 minutes. Type of data set: functional, tissue-based. Put shortly:
as §3

“And” between values parts separate entries of the source, which are not always exact repeats. Equal entries are not always repeated.

The term logD denotes the decadic logarithm of the distribution of all forms, ionised or not, between an organic phase and buffer at a given pH. A higher logD goes with higher lipophilicity.

As to “[4-methoxythio)phenolato][N,N-bis(2-mercaptoethyl)-N',N'-diethylethylenediamine] oxotechnetium [listing 1 of 2 here]”, the ID/organ in the data set filed under Mus musculus [1] was 2.24% and 6.87%; in the data set filed under Mus musculus [2], 1.53%; in the data set filed under Mus musculus [3] it was 5.14% and 1.29%; in the data set listed under Mus musculus [4], 6.09% and 2.02%; in the data set listed under Mus musculus [5] it was 1.21%; in the data set listed under Mus musculus [6], 2.47%. The ID/organ in the data set filed under Mus musculus [7] was 0.56% and 1.71%; in the data set listed under Mus musculus [8] it was 2.26% and 3.01%; in the data set filed under Mus musculus [9] it was 1.54%; in the data set filed under Mus musculus [10], 0.46%; in the data set filed under Mus musculus [11], 0.28% and 0.19%; in the data set filed under Mus musculus [12] it was 0.81% and 0.74%. The ID/organ in the data set filed under Mus musculus [13] is 9.61%; in the data set filed under Mus musculus [14], 21.19% and 18.99%; in the data set filed under Mus musculus [15], 9.22% and 8.31%; in the data set listed under Mus musculus [16], 33.7%; in the data set filed under Mus musculus [17], 14.14%; in the data set filed under Mus musculus [18] it was 27.33% and 25.58%. In addition, the ID/organ was 17.06% and 10.73% in the data set filed under Mus musculus [19]; 35.12% in the data set listed under Mus musculus [20]; 9.78% in the data set listed under Mus musculus [21]; 3.49% and 3.09% in the data set filed under Mus musculus [22]; 11.03% and 15.37% in the data set filed under Mus musculus [23]; 1.79% in the data set listed under Mus musculus [24]. Further, the ID/organ was 0.61% and 0.21% in the data set filed under Mus musculus [25]; 2.43% and 2.34% in the data set listed under Mus musculus [26]; 0.12% in the data set filed under Mus musculus [28]. In addition, the logD in [27] was 2.54 and 2.63.

As to “[4-methoxythio)phenolato][N,N-bis(2-mercaptoethyl)-N',N'-diethylethylenediamine] oxotechnetium [listing 2 of 2 here]”, in data set [29], the Retention ratio was 0.25 and 0.57. For the same substance, the Ratio in data set [30] was 4.71; in data set [31] it was 1.7 and 4.43; in [32], 4.23.

(Values after ChEMBL document CHEMBL1130109, “Novel 99mTc aminobisthiolato/monothiolato "3 + 1" mixed ligand complexes: structure-activity relationships and preliminary in vivo validation as brain blood flow imaging agents” (J Med Chem, 1997).)
